The source of these data is ChEMBL document CHEMBL1122485, “Antibacterially active substituted anilides of carboxylic and sulfonic acids” (1983).

Converted amounts (≈) assume the structure as drawn.

For the assay, the system named is Staphylococcus aureus. Nature of the assay: Minimum inhibitory concentration against staphylococcus aureus ATCC 6538. The assay is classed as functional. Put shortly:
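Agar dilution: 1% stocks in 95% ethanol or water, serially diluted into nutrient agar (pH 6.8) to 1000, 100, 10 and 1 ppm. Plates were dried 30 min at 37 °C and spotted with ten drops of 24-h nutrient broth culture. Incubation was 48 h at 37 °C, in duplicate, with hexachlorophene as standard. MIC was the lowest level with no growth of any inoculum on either dish.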
On to `CCCc1ccc(S(=O)(=O)N(C)c2ccc(Cl)c(Cl)c2)cc1`, for which the MIC was over 1000 µg/mL.

In turn, `CCCCc1ccc(S(=O)(=O)Nc2ccc(Cl)c(Cl)c2)cc1` came in with an MIC of 10 µg/mL (≈ 27.9 µM).

Regarding `CCCc1ccc(C(=O)Nc2cc([N+](=O)[O-])ccc2O)cc1`, the minimum inhibitory concentration (MIC) is 10 µg/mL (≈ 33.3 µM). The result for `C=C(CCCCC)C(=O)Nc1ccc(Cl)c([N+](=O)[O-])c1` reads 10 µg/mL (≈ 33.7 µM); that for `O=C(Cc1ccccc1)Nc1cc(Cl)ccc1O`, 100 µg/mL (≈ 382 µM). In turn, `C=C(CCCCC)C(=O)Nc1cc([N+](=O)[O-])ccc1O` returned a minimum inhibitory concentration (MIC) of 10 µg/mL (≈ 35.9 µM). Molecule `CC(C)c1ccc(S(=O)(=O)Nc2ccc(Cl)c(Cl)c2)cc1` showed an MIC of 10 µg/mL (≈ 29 µM). The same measure for `CCCCCCCCCCCC(=O)Nc1cc(Cl)ccc1O`: 1 µg/mL (≈ 3.07 µM); for `C=C(CCCCCCC)C(=O)Nc1cc(Cl)ccc1O`: 1 µg/mL (≈ 3.38 µM). The same measure for `CCCCCC(=O)Nc1cc([N+](=O)[O-])ccc1O`: 10 µg/mL (≈ 39.6 µM). Molecule `CCC(C(=O)Nc1ccc(Cl)c(Cl)c1)c1ccccc1` (stereo unspecified) returned an MIC of 10 µg/mL (≈ 32.4 µM). The same measure for `CCCc1ccc(C(=O)Nc2cc(Cl)ccc2O)cc1`: over 1000 µg/mL; for `O=C(O)CCCCC(=O)Nc1ccc(Cl)c(Cl)c1`: 1000 µg/mL (≈ 3450 µM). For `O=C(O)CCCCCCC(=O)Nc1ccc(Cl)c(Cl)c1`, the minimal inhibitory concentration (MIC) is 100 µg/mL (≈ 314 µM). Regarding `COC(=O)CCCCCCCCC(=O)Nc1ccc(Cl)c([N+](=O)[O-])c1`, the minimum inhibitory concentration (MIC) is over 1000 µg/mL. Molecule `C=C(CCCCCCC)C(=O)Nc1ccc(Cl)c(Cl)c1` showed a minimal inhibitory concentration (MIC) of 1 µg/mL (≈ 3.18 µM). Molecule `O=C(O)CCCCCCCC(=O)Nc1ccc(Cl)c([N+](=O)[O-])c1` registered an MIC of 100 µg/mL (≈ 292 µM). With `COC(=O)CCCCCCC(=O)Nc1ccc(Cl)c(Cl)c1`, the minimum inhibitory concentration (MIC) is 1000 µg/mL (≈ 3010 µM). In the case of `COC(=O)CCCCCCCC(=O)Nc1ccc(Cl)c([N+](=O)[O-])c1`, the MIC turned out to be 1000 µg/mL (≈ 2800 µM). The result for `CCCCCCC(=O)Nc1ccc(Cl)c(Cl)c1` reads 10 µg/mL (≈ 36.5 µM); that for `CCCCCCCCC(=O)Nc1ccc(Cl)c(Cl)c1`, 1 µg/mL (≈ 3.31 µM).

`CCCCc1ccc(C(=O)Nc2cc(Cl)ccc2O)cc1` came in with a minimum inhibitory concentration (MIC) of 1000 µg/mL (≈ 3290 µM). The same measure for `CCCCCCC(=O)Nc1cc(Cl)ccc1O`: 10 µg/mL (≈ 39.1 µM); for `COC(=O)CCCCCCC(=O)Nc1ccc(Cl)c([N+](=O)[O-])c1`: 1000 µg/mL (≈ 2920 µM). In turn, `O=C(Nc1cc([N+](=O)[O-])ccc1O)c1ccc(Cl)c(Cl)c1` yielded an MIC of 10 µg/mL (≈ 30.6 µM). For `C=C(CCCCCCCCCC)C(=O)Nc1ccc(Cl)c(Cl)c1`, the MIC is over 1000 µg/mL. The same measure for `CCCCCCCCCC(=O)Nc1cc(Cl)cc(Cl)c1`: 10 µg/mL (≈ 31.6 µM); for `CCCCCCCCCCCC(=O)Nc1ccc(Cl)c(Cl)c1`: 100 µg/mL (≈ 290 µM). With `C=C(CCCCCC)C(=O)Nc1ccc(Cl)c([N+](=O)[O-])c1`, inhibition of growth (MIC) required 1 µg/mL (≈ 3.22 µM).

`CCCCCCCCCC(=O)Nc1ccc(Cl)c([N+](=O)[O-])c1`: 10 µg/mL (≈ 30.6 µM) was the least that counted as inhibitory (MIC). For `CCCCCCC(=O)Nc1ccc(Cl)c([N+](=O)[O-])c1`, it took 10 µg/mL (≈ 35.1 µM) to inhibit growth (MIC). The molecule `COC(=O)CCC(=O)Nc1ccc(Cl)c(Cl)c1` had a minimum inhibitory concentration (MIC) of 1000 µg/mL (≈ 3620 µM).

The molecule `C=C(CCCCCCCC)C(=O)Nc1cc(Cl)ccc1O` had a minimum inhibitory concentration (MIC) of 1 µg/mL (≈ 3.23 µM). `O=C(Nc1ccc(Cl)c(Cl)c1)c1ccc(Cl)c(Cl)c1` registered a minimal inhibitory concentration (MIC) of over 1000 µg/mL. Molecule `CCCCCCCCCCCC(=O)Nc1cc([N+](=O)[O-])ccc1O` gave an MIC of 1000 µg/mL (≈ 2970 µM).

`C=C(CCCCCC)C(=O)Nc1cc(Cl)ccc1O` showed an MIC of 1 µg/mL (≈ 3.55 µM). `CCCCCCCCCCCC(=O)Nc1ccc(Cl)c([N+](=O)[O-])c1` had an MIC of over 1000 µg/mL.

The molecule `COC(=O)CCCCCCCCC(=O)Nc1ccc(Cl)c(Cl)c1` returned an MIC of over 1000 µg/mL. The same measure for `C=C(CCCCCC)C(=O)Nc1ccc(Cl)c(Cl)c1`: 1 µg/mL (≈ 3.33 µM).

The molecule `O=C(O)CCCCCCCC(=O)Nc1ccc(Cl)c(Cl)c1` yielded an MIC of 1 µg/mL (≈ 3.01 µM). In the case of `C=C(CCCCCCC)C(=O)Nc1cc(Cl)cc(Cl)c1`, the MIC worked out at 10 µg/mL (≈ 31.8 µM). For `CCCc1ccc(C(=O)Nc2ccc(Cl)c(Cl)c2)cc1`, the MIC was over 1000 µg/mL. For the molecule `COC(=O)CCCCC(=O)Nc1ccc(Cl)c(Cl)c1`, the MIC came out at 1000 µg/mL (≈ 3290 µM).

Consider `CCc1ccc(S(=O)(=O)Nc2ccc(Cl)c(Cl)c2)cc1`, for which the minimal inhibitory concentration (MIC) came to 10 µg/mL (≈ 30.3 µM).

The molecule `CCCCCCCCCCCC(=O)Nc1cc(Cl)cc(Cl)c1` gave an MIC of 10 µg/mL (≈ 29 µM). For the molecule `O=C(O)CCCCCCCCC(=O)Nc1ccc(Cl)c(Cl)c1`, the minimum inhibitory concentration (MIC) is over 1000 µg/mL. The result for `C=C(CCCCC)C(=O)Nc1ccc(Cl)c(Cl)c1` reads 10 µg/mL (≈ 34.9 µM).

For the molecule `CCCCCCCCCC(=O)Nc1ccc(Cl)c(Cl)c1`, the minimal inhibitory concentration (MIC) was found to be 10 µg/mL (≈ 31.6 µM). As to `CCCCCCCCCC(=O)Nc1cc(Cl)ccc1O`, 1 µg/mL (≈ 3.36 µM) was the least that counted as inhibitory (MIC). Molecule `CC(CC(=O)Nc1ccc(Cl)c(Cl)c1)c1ccccc1` (stereo unspecified) displayed an MIC of 10 µg/mL (≈ 32.4 µM). `CCCCc1ccc(C(=O)Nc2ccc(Cl)c(Cl)c2)cc1` registered a minimum inhibitory concentration (MIC) of 1000 µg/mL (≈ 3100 µM). The same measure for `CCCCCC(=O)Nc1ccc(Cl)c(Cl)c1`: 10 µg/mL (≈ 38.4 µM); for `O=C(CCc1ccccc1)Nc1cc(Cl)ccc1O`: 100 µg/mL (≈ 363 µM). The result for `CC(C)c1ccc(S(=O)(=O)Nc2cc(Cl)ccc2O)cc1` reads 10 µg/mL (≈ 30.7 µM); that for `CCCCCCCCC(=O)Nc1cc(Cl)cc(Cl)c1`, 1 µg/mL (≈ 3.31 µM); that for `CCCCc1ccc(C(=O)Nc2cc([N+](=O)[O-])ccc2O)cc1`, 1 µg/mL (≈ 3.18 µM). The same measure for `O=C(Nc1cc(Cl)ccc1O)c1ccc(Cl)c(Cl)c1`: over 1000 µg/mL; for `C=C(CCCCCCCCCC)C(=O)Nc1cc(Cl)ccc1O`: 1 µg/mL (≈ 2.96 µM); for `O=[N+]([O-])c1ccc(O)c(NS(=O)(=O)c2ccc(Cl)c(Cl)c2)c1`: 10 µg/mL (≈ 27.5 µM).

For `CCCCCC(=O)Nc1cc(Cl)cc(Cl)c1`, it took 10 µg/mL (≈ 38.4 µM) to inhibit growth (MIC). The same measure for `CCCc1ccc(S(=O)(=O)Nc2cc([N+](=O)[O-])ccc2O)cc1`: 1 µg/mL (≈ 2.97 µM). As for `CCCCCCCCC(=O)Nc1cc([N+](=O)[O-])ccc1O`, inhibition of growth (MIC) required 10 µg/mL (≈ 34 µM). For `C=C(CCCC)C(=O)Nc1cc(Cl)cc(Cl)c1`, 10 µg/mL (≈ 36.7 µM) was the least that counted as inhibitory (MIC).

`O=C(O)CCCCC(=O)Nc1ccc(Cl)c([N+](=O)[O-])c1` gave a minimum inhibitory concentration (MIC) of 100 µg/mL (≈ 333 µM).

On to `C=C(CCCC)C(=O)Nc1ccc(Cl)c(Cl)c1`, for which the MIC was 10 µg/mL (≈ 36.7 µM). Consider `C=C(CCCCCCCC)C(=O)Nc1cc(Cl)cc(Cl)c1`, for which 10 µg/mL (≈ 30.5 µM) was the least that counted as inhibitory (MIC). `C=C(CCCCCCCCCC)C(=O)Nc1cc(Cl)cc(Cl)c1` registered an MIC of over 1000 µg/mL. The molecule `CCCCCCc1ccc(C(=O)Nc2ccc(Cl)c(Cl)c2)cc1` returned a minimum inhibitory concentration (MIC) of over 1000 µg/mL. As for `CCCc1ccc(S(=O)(=O)Nc2ccc(Cl)c([N+](=O)[O-])c2)cc1`, inhibition of growth (MIC) required 10 µg/mL (≈ 28.2 µM). The result for `C=C(CCCCCCCC)C(=O)Nc1ccc(Cl)c([N+](=O)[O-])c1` reads 1 µg/mL (≈ 2.95 µM). `O=S(=O)(Nc1ccc(Cl)c(Cl)c1)c1cc(Cl)ccc1Cl`: the minimum inhibitory concentration (MIC) is 1000 µg/mL (≈ 2690 µM). In turn, `O=S(=O)(Nc1cc(Cl)ccc1O)c1ccc(Cl)c(Cl)c1` returned a minimal inhibitory concentration (MIC) of 10 µg/mL (≈ 28.4 µM). The result for `O=C(Cc1ccccc1)Nc1ccc(Cl)c(Cl)c1` reads over 1000 µg/mL.

The molecule `C=C(CCCCC)C(=O)Nc1cc(Cl)ccc1O` gave a minimum inhibitory concentration (MIC) of 100 µg/mL (≈ 373 µM). The result for `C=C(CCCCCCC)C(=O)Nc1ccc(Cl)c([N+](=O)[O-])c1` reads 1 µg/mL (≈ 3.08 µM). The result for `O=C(O)CCCCCCCCC(=O)Nc1ccc(Cl)c([N+](=O)[O-])c1` reads over 1000 µg/mL; that for `C=C(CCCC)C(=O)Nc1cc(Cl)ccc1O`, 100 µg/mL (≈ 394 µM); that for `CCCCCCCC(=O)Nc1cc(Cl)ccc1O`, 10 µg/mL (≈ 37.1 µM). The same measure for `O=C(O)CCC(=O)Nc1ccc(Cl)c(Cl)c1`: 1000 µg/mL (≈ 3820 µM).

`Cc1ccc(C(=O)Nc2ccc(Cl)c(Cl)c2)cc1` displayed a minimum inhibitory concentration (MIC) of 1000 µg/mL (≈ 3570 µM).

In turn, `CCCCCCC(=O)Nc1cc([N+](=O)[O-])ccc1O` returned a minimum inhibitory concentration (MIC) of 10 µg/mL (≈ 37.6 µM).

As a reminder, the MIC is the least concentration at which growth counts as inhibited. A low value points to a more susceptible organism.
